Data as given in ChEMBL document CHEMBL1137938, “Affinity and intrinsic efficacy (IE) of 5'-carbamoyl adenosine analogues for the A1 adenosine receptor--efforts towards the discovery of a chronic ventricular rate control agent for the treatment of atrial fibrillation (AF)” (Bioorg Med Chem Lett, 2004).
Values belong to the compound of their own block, whether it stands above or below them.

Key:
[1] = system: Adenosine receptor A1 (Mesocricetus auratus); experiment: Stimulation of binding of [35S]GTP uM)
[2] = organism: Cavia porcellus; experiment: Agonist-induced SH prolongation in guinea pig isolated heart was determined; 3-5 uM (Partial agonist); format: functional
[3] = Amount of tecadenoson present after 30 min in the liver S-9 assay as determined by mass specanalysis; 1-2; format: ADME, tissue-based; conditions: human, 0.5 h
[4] = Compound remaining after incubation with 2 mg/mL of human liver microsomes at 37 degrees C for 30 min in a pH 7.4, 0.05 M phosphate buffer; format: ADME, Microsome
Outline: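 Incubation with human liver microsomes at 2 mg/mL, 37 C, 30 min, in 0.05 M phosphate buffer pH 7.4 containing 5 mM MgCl2 and 2 mM NADPH; percentage of parent compound remaining recorded.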

[5] = organism: Cavia porcellus; experiment: Agonist-induced SH prolongation in guinea pig isolated heart was determined; 0.5-1 uM (Partial agonist); format: functional, organism-based
[6] = Maximum concentration in rat plasma after 5 mg/kg oral gavage; format: ADME, organism-based; design: dose 5 mg/kg, route oral
Outline: (§1)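 Rats dosed by oral gavage with parent at 5 mg/kg, or with bis-acetate prodrug at molar equivalents. Parent concentration in plasma followed over time. Cmax and AUC taken from the plasma profile. Oral bioavailability derived from AUC measurements.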

[7] = Concentration in rat plasma after 5 mg/kg oral gavage for 8 hours; format: ADME, organism-based; design: dose 5 mg/kg, route oral
Outline: as §1

[8] = organism: Cavia porcellus; experiment: Agonist-induced SH prolongation in guinea pig isolated heart was determined; 3-5 uM (Full agonist); format: functional
[9] = organism: Cavia porcellus; experiment: Agonist-induced SH prolongation in guinea pig isolated heart was determined; Inactive; format: functional
[10] = organism: Cavia porcellus; experiment: Agonist-induced SH prolongation in guinea pig isolated heart was determined; format: functional
[11] = Amount of tecadenoson present after 30 min in the liver S-9 assay as determined by mass specanalysis; format: ADME, tissue-based; conditions: human, 0.5 h
[12] = organism: Cavia porcellus; experiment: Agonist-induced SH prolongation in guinea pig isolated heart was determined; 0.5-0.51 uM (Partial agonist); format: functional
[13] = Amount of tecadenoson present after 30 min in the liver S-9 assay as determined by mass specanalysis; trace; format: ADME, tissue-based; conditions: human, 0.5 h
[14] = Plasma half life in rat after 5 mg/kg oral gavage; 6-8 hours; format: ADME, organism-based; design: dose 5 mg/kg, route oral
[15] = Bioavailability in rat after 5 mg/kg oral gavage; format: ADME, organism-based; conditions: in vivo, read-out: Bioavailabiility
Outline: as §1

[16] = Amount of tecadenoson present after 30 min in the liver S-9 assay as determined by mass specanalysis; -0.5 to 1; format: ADME, tissue-based; conditions: human, 0.5 h

[35S]GTPγS binding stimulation (% of CPA) [1]: 48%
SMILES: C=CCNC(=O)OC[C@H]1OC(n2cnc3c(N[C@@H]4CCOC4)ncnc32)[C@H](O)[C@@H]1O (stereo not given in full)

[35S]GTPγS binding stimulation (% of CPA) [1]: 82%
SMILES: O=C(NC1CC1)OC[C@H]1OC(n2cnc3c(N[C@@H]4CCOC4)ncnc32)[C@H](O)[C@@H]1O (stereo not given in full)

EC50 [2]: 5 µM
[35S]GTPγS binding stimulation (% of CPA) [1]: 69%
SMILES: O=C(NC1CCCC1)OC[C@H]1OC(n2cnc3c(N[C@@H]4CCOC4)nc(Cl)nc32)[C@H](O)[C@@H]1O (stereo not given in full)

[35S]GTPγS binding stimulation (% of CPA) [1]: 82%
SMILES: O[C@@H]1[C@@H](COC(=S)NC2CCCCC2)OC(n2cnc3c(N[C@@H]4CCOC4)ncnc32)[C@@H]1O (stereo not given in full)

[35S]GTPγS binding stimulation (% of CPA) [1]: 85%
SMILES: CN(C)C(=S)OC[C@H]1OC(n2cnc3c(N[C@@H]4CCOC4)ncnc32)[C@H](O)[C@@H]1O (stereo not given in full)

[35S]GTPγS binding stimulation (% of CPA) [1]: 91%
SMILES: CC(C)NC(=O)OC[C@H]1OC(n2cnc3c(N[C@@H]4CCOC4)ncnc32)[C@H](O)[C@@H]1O (stereo not given in full)

[35S]GTPγS binding stimulation (% of CPA) [1]: 78%
SMILES: C=CCNC(=S)OC[C@H]1OC(n2cnc3c(N[C@@H]4CCOC4)ncnc32)[C@H](O)[C@@H]1O (stereo not given in full)

Activity [3]: 2%
remaining at 0.5 h [4]: 98%
EC50 [5]: 1 µM
[35S]GTPγS binding stimulation (% of CPA) [1]: 89%
SMILES: CCCNC(=S)OC[C@H]1OC(n2cnc3c(N[C@@H]4CCOC4)ncnc32)[C@H](O)[C@@H]1O (stereo not given in full)

Cmax [6]: 647 ng/mL
AUC at 8 h [7]: 1340 ng·h/mL
SMILES: CNC(=O)OC[C@H]1OC(n2cnc3c(N[C@@H]4CCOC4)ncnc32)[C@H](OC(C)=O)[C@@H]1OC(C)=O (stereo not given in full)

[35S]GTPγS binding stimulation (% of CPA) [1]: 67%
SMILES: O=C(NC1CCC1)OC[C@H]1OC(n2cnc3c(N[C@@H]4CCOC4)ncnc32)[C@H](O)[C@@H]1O (stereo not given in full)

[35S]GTPγS binding stimulation (% of CPA) [1]: 44%
SMILES: O=C(NCc1ccccc1)OC[C@H]1OC(n2cnc3c(N[C@@H]4CCOC4)ncnc32)[C@H](O)[C@@H]1O (stereo not given in full)

EC50 [8]: 5 µM
[35S]GTPγS binding stimulation (% of CPA) [1]: 95%
SMILES: O[C@@H]1[C@@H](COC(=S)NC2CCCC2)OC(n2cnc3c(N[C@@H]4CCOC4)ncnc32)[C@@H]1O (stereo not given in full)

EC50 [9]: Not Active
[35S]GTPγS binding stimulation (% of CPA) [1]: 70%
SMILES: CCCCNC(=S)OC[C@H]1OC(n2cnc3c(N[C@@H]4CCOC4)ncnc32)[C@H](O)[C@@H]1O (stereo not given in full)

EC50 [8]: 5 µM
[35S]GTPγS binding stimulation (% of CPA) [1]: 77%
SMILES: CCNC(=S)OC[C@H]1OC(n2cnc3c(N[C@@H]4CCOC4)ncnc32)[C@H](O)[C@@H]1O (stereo not given in full)

[35S]GTPγS binding stimulation (% of CPA) [1]: 80%
SMILES: CCNC(=O)OC[C@H]1OC(n2cnc3c(N[C@@H]4CCOC4)ncnc32)[C@H](O)[C@@H]1O (stereo not given in full)

EC50 [10]: > 5 µM
[35S]GTPγS binding stimulation (% of CPA) [1]: 49%
SMILES: CCCCNC(=O)OC[C@H]1OC(n2cnc3c(N[C@@H]4CCOC4)ncnc32)[C@H](O)[C@@H]1O (stereo not given in full)

[35S]GTPγS binding stimulation (% of CPA) [1]: 93%
SMILES: O[C@@H]1[C@@H](COC(=S)NCc2ccccc2)OC(n2cnc3c(N[C@@H]4CCOC4)ncnc32)[C@@H]1O (stereo not given in full)

[35S]GTPγS binding stimulation (% of CPA) [1]: 87%
SMILES: CN(C)C(=O)OC[C@H]1OC(n2cnc3c(N[C@@H]4CCOC4)ncnc32)[C@H](O)[C@@H]1O (stereo not given in full)

Activity [11]: 0%
remaining at 0.5 h [4]: 41%
EC50 [12]: 0.51 µM
[35S]GTPγS binding stimulation (% of CPA) [1]: 84%
SMILES: CCNC(=S)OC[C@H]1OC(n2cnc3c(N[C@@H]4CCOC4)nc(Cl)nc32)[C@H](O)[C@@H]1O (stereo not given in full)

Activity [13]: Partially active
remaining at 0.5 h [4]: ~100%
Cmax [6]: 305 ng/mL
half-life [14]: 8 h
AUC at 8 h [7]: 698 ng·h/mL
EC50 [2]: 5 µM
bioavailability [15]: 9%
SMILES: CNC(=O)OC[C@H]1OC(n2cnc3c(N[C@@H]4CCOC4)ncnc32)[C@H](O)[C@@H]1O (stereo not given in full)

[35S]GTPγS binding stimulation (% of CPA) [1]: 79%
SMILES: O[C@@H]1[C@@H](COC(=S)NC2CCC2)OC(n2cnc3c(N[C@@H]4CCOC4)ncnc32)[C@@H]1O (stereo not given in full)

EC50 [2]: 5 µM
[35S]GTPγS binding stimulation (% of CPA) [1]: 77%
SMILES: CNC(=O)OC[C@H]1OC(n2cnc3c(N[C@@H]4CCOC4)nc(Cl)nc32)[C@H](O)[C@@H]1O (stereo not given in full)

[35S]GTPγS binding stimulation (% of CPA) [1]: 84%
SMILES: CC(C)NC(=S)OC[C@H]1OC(n2cnc3c(N[C@@H]4CCOC4)ncnc32)[C@H](O)[C@@H]1O (stereo not given in full)

[35S]GTPγS binding stimulation (% of CPA) [1]: 73%
SMILES: CCCNC(=O)OC[C@H]1OC(n2cnc3c(N[C@@H]4CCOC4)ncnc32)[C@H](O)[C@@H]1O (stereo not given in full)

Activity [16]: 1%
remaining at 0.5 h [4]: 99%
EC50 [12]: 0.51 µM
[35S]GTPγS binding stimulation (% of CPA) [1]: 77%
SMILES: CNC(=S)OC[C@H]1OC(n2cnc3c(N[C@@H]4CCOC4)ncnc32)[C@H](O)[C@@H]1O (stereo not given in full)

[35S]GTPγS binding stimulation (% of CPA) [1]: 82%
SMILES: O[C@@H]1[C@@H](COC(=S)NC2CC2)OC(n2cnc3c(N[C@@H]4CCOC4)ncnc32)[C@@H]1O (stereo not given in full)

Activity [11]: 0%
remaining at 0.5 h [4]: 62%
EC50 [12]: 0.51 µM
[35S]GTPγS binding stimulation (% of CPA) [1]: 77%
SMILES: CNC(=S)OC[C@H]1OC(n2cnc3c(N[C@@H]4CCOC4)nc(Cl)nc32)[C@H](O)[C@@H]1O (stereo not given in full)

EC50 [2]: 5 µM
SMILES: O=C(NC1CCCC1)OC[C@H]1OC(n2cnc3c(N[C@@H]4CCOC4)ncnc32)[C@H](O)[C@@H]1O (stereo not given in full)

EC50 [2]: < 0.5 µM
SMILES: OC[C@H]1O[C@@H](n2cnc3c(N[C@@H]4CCOC4)ncnc32)[C@H](O)[C@@H]1O [TECADENOSON]

[35S]GTPγS binding stimulation (% of CPA) [1]: 80%
SMILES: O=C(NC1CCCCC1)OC[C@H]1OC(n2cnc3c(N[C@@H]4CCOC4)ncnc32)[C@H](O)[C@@H]1O (stereo not given in full)
